Results published in article PMC6069912 (ESMO Open, 2018).
*1 amine or outer side, *2 acyl side, *3 side chain or, on linkers, in order; H or OH if unused. Where a SMILES comes first, the peptide text is derived from it. Side-chain parts run from the residue outwards. [ ]: non-standard residue; d: D form. The star is where a group is joined. Ethylenediamine = C(CN[*:2])N[*:1]; Hyp = O=C(O)[C@@H]1C[C@@H](O)CN1; Phg = N[C@H](C(=O)O)c1ccccc1; CO = O=C([*:1])[*:2]; Bn = c1ccc(C*)cc1

Assays:
Format in all cases: in vivo, human
[1] = system: patients with BRAF-WT and NRAS-WT metastatic melanoma; test: Phase I safety: adverse events
Outline: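 Open-label intrapatient escalation of the test compound SC at 300, 600, 900 and 1200 µg tid over an 8-week dose-escalation phase. At each visit, monitoring covered laboratory tests, ECG, vital signs, physical examination and gall bladder ultrasound, with AEs recorded in the eCRF. AEs of any relationship were tabulated by preferred term and by the dose level at which they started. Safety set: ≥1 dose plus ≥1 post-baseline safety assessment.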

[2] = system: BRAF-WT and NRAS-WT metastatic melanoma; test: Antitumour activity: tumour response by RECIST 1.0; conditions: n=10, two patients, 95% CI 2.5 to 55.6; by CT or MRI and 18-FDG-PET
Outline: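 Patients with measurable RECIST 1.0 disease and ≥1 lesion suitable for 18-FDG-PET SUV measurement received the test compound SC at 300, 600, 900 and 1200 µg tid by intrapatient escalation for ≤8 weeks, optionally followed by 80 mg long-acting IM every 28 days. Investigators assessed response by RECIST 1.0 on CT/MRI on days 57, 113 and 169 and at end of treatment, and by adapted EORTC criteria on 18-FDG-PET on days 29 and 57. Efficacy set: ≥1 dose; 95% CI.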

[3] = Pharmacokinetics of pasireotide SC in patients, non-compartmental analysis
Outline: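 Patients received the test compound SC at 300–1200 µg tid during the dose-escalation phase. […] was sampled on days 1 and 8 of each of the four dose-escalation cycles and monthly during follow-up. Non-compartmental analysis gave Cmax and Cmin on days 1 and 8 of each cycle, and AUC0–2h at steady state.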

[4] = system: IGF-1, IGF-2, IGFBP2, IGFBP3, S100B, MIA; test: Serum secretion and melanoma response biomarkers over time; conditions: patients
Outline: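 Serum S100B, MIA, IGF-1, IGF-2, IGFBP2 and IGFBP3 were followed over time in patients receiving the test compound SC tid (300–1200 µg escalation, optionally followed by 80 mg long-acting IM every 28 days). Results were summarised descriptively.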

Ki-67 = Ki-67 staining of tumour samples before and during pasireotide; conditions: assessed before and during treatment in four patients
[5] = system: patient with BRAF-WT and NRAS-WT stage IVc cutaneous melanoma; test: Individual patient response summary: ascites and weight; conditions: patient number 4, after readministration of pasireotide
[6] = dose-escalation phase, AEs started at 300 µg tid SC, safety set n=10
[7] = dose-escalation phase, AEs started at 600 µg tid SC, safety set n=10
[8] = dose-escalation phase, AEs started at 900 µg tid SC, safety set n=10
[9] = dose-escalation phase, AEs started at 1200 µg tid SC, safety set n=10
[10] = dose-escalation phase, all patients (all dose levels), safety set n=10
[11] = overall (dose-escalation phase+follow-up phase), all patients, safety set n=10

## NCCCC[C@@H]1NC(=O)[C@@H](Cc2c[nH]c3ccccc23)NC(=O)[C@H](c2ccccc2)NC(=O)[C@@H]2C[C@@H](OC(=O)NCCN)CN2C(=O)[C@H](Cc2ccccc2)NC(=O)[C@H](Cc2ccc(OCc3ccccc3)cc2)NC1=O [pasireotide] (cyclo([Hyp]([CO-Ethylenediamine])[Phg][dW]KY(Bn)F))
[1]; authors' overall conclusion
  Tolerability in patients with BRAF-WT and NRAS-WT melanoma: safe and well tolerated
[1]; [6]
  Chills, AE regardless of study drug relationship: 0 n (%)
  Diarrhoea, AE regardless of study drug relationship: 4 (40) n (%)
  Fatigue, AE regardless of study drug relationship: 2 (20) n (%)
  Hyperglycaemia, AE regardless of study drug relationship: 2 (20) n (%)
  Hypophosphatemia, AE regardless of study drug relationship: 1 (10) n (%)
  Nausea, AE regardless of study drug relationship: 3 (30) n (%)
  Tumour pain, AE regardless of study drug relationship: 2 (20) n (%)
[1]; [7]
  Chills, AE regardless of study drug relationship: 1 (10) n (%)
  Diarrhoea, AE regardless of study drug relationship: 1 (10) n (%)
  Fatigue, AE regardless of study drug relationship: 0 n (%)
  Hyperglycaemia, AE regardless of study drug relationship: 0 n (%)
  Hypophosphatemia, AE regardless of study drug relationship: 1 (10) n (%)
  Nausea, AE regardless of study drug relationship: 2 (20) n (%)
  Tumour pain, AE regardless of study drug relationship: 0 n (%)
[1]; [8]
  Chills, AE regardless of study drug relationship: 1 (10) n (%)
  Diarrhoea, AE regardless of study drug relationship: 0 n (%)
  Fatigue, AE regardless of study drug relationship: 0 n (%)
  Hyperglycaemia, AE regardless of study drug relationship: 0 n (%)
  Hypophosphatemia, AE regardless of study drug relationship: 1 (10) n (%)
  Nausea, AE regardless of study drug relationship: 1 (10) n (%)
  Tumour pain, AE regardless of study drug relationship: 0 n (%)
[1]; [9]
  Chills, AE regardless of study drug relationship: 0 n (%)
  Diarrhoea, AE regardless of study drug relationship: 0 n (%)
  Fatigue, AE regardless of study drug relationship: 0 n (%)
  Hyperglycaemia, AE regardless of study drug relationship: 0 n (%)
  Hypophosphatemia, AE regardless of study drug relationship: 0 n (%)
  Nausea, AE regardless of study drug relationship: 0 n (%)
  Tumour pain, AE regardless of study drug relationship: 0 n (%)
[1]; [10]
  Chills, AE regardless of study drug relationship: 2 (20) n (%)
  Diarrhoea, AE regardless of study drug relationship: 5 (50) n (%)
  Fatigue, AE regardless of study drug relationship: 2 (20) n (%)
  Hyperglycaemia, AE regardless of study drug relationship: 2 (20) n (%)
  Hypophosphatemia, AE regardless of study drug relationship: 2 (20) n (%)
  Nausea, AE regardless of study drug relationship: 5 (50) n (%)
  Tumour pain, AE regardless of study drug relationship: 2 (20) n (%)
[1]; dose-escalation phase, n=10
  Incidence of chills (most commonly reported AEs): 20%
  Incidence of diarrhoea (most commonly reported AEs): 50%
  Incidence of fatigue (most commonly reported AEs): 20%
  Incidence of hyperglycaemia (most commonly reported AEs): 20%
  Incidence of hypophosphatemia (most commonly reported AEs): 20%
  Incidence of nausea (most commonly reported AEs): 50%
  Incidence of tumour pain (most commonly reported AEs): 20%
  Study drug-related AE: diarrhoea: 50%
  Study drug-related AE: fatigue: 20%
  Study drug-related AE: hyperglycaemia: 20%
  Study drug-related AE: nausea: 50%
[1]; [11]
  Chills, AE regardless of study drug relationship: 2 (20) n (%)
  Diarrhoea, AE regardless of study drug relationship: 5 (50) n (%)
  Fatigue, AE regardless of study drug relationship: 3 (30) n (%)
  Hyperglycaemia, AE regardless of study drug relationship: 3 (30) n (%)
  Hypophosphatemia, AE regardless of study drug relationship: 3 (30) n (%)
  Nausea, AE regardless of study drug relationship: 5 (50) n (%)
  Tumour pain, AE regardless of study drug relationship: 2 (20) n (%)
  Weight decreased, AE regardless of study drug relationship: 2 (20) n (%)
[1]; overall safety, n=10
  Incidence of chills (most commonly reported AEs): 20%
  Incidence of decreased weight (most commonly reported AEs): 20%
  Incidence of diarrhoea (most commonly reported AEs): 50%
  Incidence of fatigue (most commonly reported AEs): 30%
  Incidence of hyperglycaemia (most commonly reported AEs): 30%
  Incidence of hypophosphatemia (most commonly reported AEs): 30%
  Incidence of nausea (most commonly reported AEs): 50%
  Incidence of tumour pain (most commonly reported AEs): 20%
  Study drug-related AE: diarrhoea: 50%
  Study drug-related AE: fatigue: 20%
  Study drug-related AE: hyperglycaemia: 30%
  Study drug-related AE: hypophosphatemia: 20%
  Study drug-related AE: nausea: 50%
  Study drug-related AE: weight decrease: 20%
  Study drug-related AEs, patients with any: 80%
[1]; overall safety, diarrhoea and nausea in one patient, hypophosphatemia in one patient, n=10
  Grade 3 or 4 drug-related AEs: 20%
[2]
  Best overall DCR (stable disease or better): 20%
[3]; 300 µg three times a day SC, patients
  Accumulation ratio of AUC0–2h: 147%
[3]; mean plasma concentration versus time profiles on day 8, 300-1200 µg tid SC
  AUC0–2h, Cmax and Cmin versus dose: increased with the increasing dose
[4]; over time
  Serum level of IGF-1 during treatment: decrease
  Serum level of IGF-2 during treatment: decrease
  Serum level of MIA during treatment: decrease
  Serum level of S100B during treatment: decrease
[4]; serum
  IGFBP2 serum levels with time: increase
  IGFBP3 levels with time: decrease
Ki-67
  Tumour samples with decreases in Ki-67 staining following treatment: Three of the four
[5]
  Improvement in ascites: from grade 2 to grade 1
[5]; ascites
  Reduction in weight: from 85 kg to 63 kg
